Measurements taken from ChEMBL document CHEMBL2424615, “Design, synthesis, and characterization of novel tetrahydropyran-based bacterial topoisomerase inhibitors with potent anti-gram-positive activity” (J Med Chem, 2013).

Columns and labels:
[1] = Inhibition of wild type Escherichia coli ATCC 25922 DNA gyrase subunit 2GyrA/2GyrB assessed as pBR322 supercoiling after 1 hr
Pseudomonas aeruginosa = experiment: Antibacterial activity against wild type Pseudomonas aeruginosa ATCC 27853 assessed as growth inhibition by broth microdilution method; type: functional
Topoisomerase IV = Topoisomerase IV (Staphylococcus aureus, UniProt P0C1S7+P0C1U9); experiment: Inhibition of wild type Staphylococcus aureus ATCC 29213 topoisomerase-4 subunit 2GrlA/2GrlB assessed as pBR322 relaxation after 1 hr; type: protein-complex assay
Staphylococcus aureus [2] = experiment: Antibacterial activity against NXL-101-resistant Staphylococcus aureus A-234 harboring DNA gyrase subunit A D83N mutant assessed as growth inhibition by broth microdilution method; type: functional
[3] = Inhibition of wild type Escherichia coli ATCC 25922 DNA topoisomerase-4 subunit 2ParC/2ParE assessed as pBR322 relaxation after 1 hr
Streptococcus pneumoniae [4] = experiment: Antibacterial activity against wild type Streptococcus pneumoniae ATCC 49619 assessed as growth inhibition by broth microdilution method; type: functional
DNA gyrase = DNA gyrase (Staphylococcus aureus, UniProt P0A0K8+P20831); experiment: Inhibition of wild type Staphylococcus aureus DNA gyrase subunit 2GyrA/2GyrB assessed as pBR322 supercoiling after 1 hr; type: protein-complex assay
Escherichia coli = experiment: Antibacterial activity against wild type Escherichia coli ATCC 25922 assessed as growth inhibition by broth microdilution method; type: functional
Staphylococcus aureus [5] = experiment: Antibacterial activity against wild type Staphylococcus aureus ATCC 29213 assessed as growth inhibition by broth microdilution method; type: functional
Staphylococcus aureus [6] = experiment: Spontaneous resistance frequency for Staphylococcus aureus ATCC 25923 at 4 times MIC to 16 times MIC after 48 hrs relative to NXL-101; type: functional
Outline: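 Incubated 48 h at 37 °C. Frequency calculated as resistant colonies divided by viable bacteria plated, with the viable count taken on drug-free agar.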

hERG (KCNH2) = hERG (KCNH2) (Homo sapiens, UniProt Q12809); experiment: Inhibition of human ERG expressed in CHO cells at 10 uM after 3 mins by patch clamp assay relative to control; type: cell-based; conditions: CHO cells that express human ERG
[7] = AUC in Wistar rat at 1 mg/kg, iv administered as bolus dose; type: ADME, organism-based; set-up: dose 1 mg/kg, route intravenous; conditions: plasma
Outline: (§1)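 Male Wistar rats (n = 3) dosed by iv bolus (0.5 or 1 mg/kg) or orally (1 or 10 mg/kg); iv vehicles included pH 4.5 aqueous solution, 5% DMSO in water, or 10% PG/10% PEG400 in water pH 7; oral as pH 5.6 aqueous suspension or microsuspension in 7.5% modified gelatin. Blood sampled by preimplanted catheter over 24 h; plasma by LC-MS/MS, LOQ 1.5 ng/mL.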

[8] = Intrinsic clearance in mouse liver microsomes at 1 uM; type: ADME, Microsome; conditions: read-out: CLH
[9] = Half life in Wistar rat at 1 mg/kg, iv administered as bolus dose and 10 mg/kg, po; type: ADME, organism-based; conditions: in vivo; outline: as §1
Rattus norvegicus [10] = experiment: Unbound clearance in Wistar rat at 1 mg/kg, iv administered as bolus dose and 10 mg/kg, po; type: ADME, organism-based; conditions: in vivo; outline: as §1
[11] = Oral bioavailability in Wistar rat at 10 mg/kg; type: ADME, organism-based; conditions: in vivo; outline: as §1
[12] = Fraction unbound in Wistar rat plasma at 1 mg/kg, iv administered as bolus dose and 10 mg/kg, po; type: ADME, organism-based
[13] = Intrinsic clearance in rat liver microsomes at 1 uM; type: ADME, Microsome; conditions: read-out: CLH
[14] = Volume of distribution at steady state in Wistar rat at 1 mg/kg, iv administered as bolus dose and 10 mg/kg, po; type: ADME, organism-based; conditions: in vivo, read-out: Vdss; outline: as §1
[15] = AUC in Wistar rat at 10 mg/kg, po; type: ADME, organism-based; set-up: dose 10 mg/kg, route oral; conditions: plasma; outline: as §1
[16] = Intrinsic clearance in human liver microsomes at 1 uM; type: ADME, Microsome; conditions: read-out: CLH
[17] = Clearance in Wistar rat at 1 mg/kg, iv administered as bolus dose; type: ADME, organism-based; set-up: dose 1 mg/kg, route intravenous; conditions: in vivo; outline: as §1
Enterococcus faecium = experiment: Antibacterial activity against vancomycin-resistant Enterococcus faecium clinical isolate assessed as growth inhibition by broth microdilution method; type: functional
Rattus norvegicus [18] = experiment: Unbound clearance in Wistar rat at 0.5 mg/kg, iv and 1 mg/kg, po; type: ADME, organism-based; conditions: in vivo; outline: as §1
Enterococcus faecalis = experiment: Antibacterial activity against Enterococcus faecalis clinical isolate assessed as growth inhibition by broth microdilution method; type: functional
[19] = Fraction unbound in Wistar rat plasma at 0.5 mg/kg, iv and 1 mg/kg, po; type: ADME, organism-based
Haemophilus influenzae = experiment: Antibacterial activity against Haemophilus influenzae clinical isolate assessed as growth inhibition by broth microdilution method; type: functional
Moraxella catarrhalis = experiment: Antibacterial activity against Moraxella catarrhalis clinical isolate assessed as growth inhibition by broth microdilution method; type: functional
Staphylococcus aureus [20] = experiment: Antistaphylococcal activity against Staphylococcus aureus DSM 11823 assessed as growth inhibition by broth microdilution method; type: functional
Streptococcus pneumoniae [21] = experiment: Antibacterial activity against Streptococcus pneumoniae clinical isolate assessed as growth inhibition by broth microdilution method; type: functional
Staphylococcus aureus [22] = experiment: Antistaphylococcal activity against Staphylococcus aureus DSM 11823 in neutropenic NMRI mouse thigh infection model assessed as reduction of log10cfu in thigh at 40 mg/kg, sc measured after 6 hrs; type: functional; conditions: route subcutaneous
Outline: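 Mice made neutropenic with ip cyclophosphamide, 150 mg/kg on day -4 and 100 mg/kg on day -1. Log-phase S. aureus (A580 0.3-0.9), 0.05 ml inoculum given im into both thighs 2 h before sc dosing in 5% mannitol in water at 10 ml/kg. Thighs homogenized, serially diluted and plated for CFU 6 h post infection.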

Streptococcus pyogenes = experiment: Antibacterial activity against Streptococcus pyogenes clinical isolate assessed as growth inhibition by broth microdilution method; type: functional
[23] = test system: Staphylococcus epidermidis; experiment: Antibacterial activity against Staphylococcus epidermidis clinical isolate assessed as growth inhibition by broth microdilution method; type: functional
[24] = Half life in Wistar rat at 0.5 mg/kg, iv and 1 mg/kg, po; type: ADME, organism-based; conditions: in vivo; outline: as §1
Streptococcus agalactiae = experiment: Antibacterial activity against Streptococcus agalactiae clinical isolate assessed as growth inhibition by broth microdilution method; type: functional
[25] = Clearance in Wistar rat at 0.5 mg/kg, iv; type: ADME, organism-based; set-up: dose 0.5 mg/kg, route intravenous; conditions: in vivo; outline: as §1
[26] = Volume of distribution at steady state in Wistar rat at 0.5 mg/kg, iv and 1 mg/kg, po; type: ADME, organism-based; conditions: in vivo, read-out: Vdss; outline: as §1
[27] = Oral bioavailability in Wistar rat at 1 mg/kg; type: ADME, organism-based; conditions: in vivo; outline: as §1
[28] = AUC in Wistar rat at 1 mg/kg, po; type: ADME, organism-based; set-up: dose 1 mg/kg, route oral; conditions: plasma; outline: as §1
Staphylococcus aureus [29] = experiment: Antibacterial activity against fluoroquinolone-resistant Staphylococcus aureus clinical isolate assessed as growth inhibition by broth microdilution method; type: functional
Staphylococcus aureus [30] = experiment: Antibacterial activity against methicillin-resistant Staphylococcus aureus clinical isolate assessed as growth inhibition by broth microdilution method; type: functional
[31] = AUC in Wistar rat at 0.5 mg/kg, iv; type: ADME, organism-based; set-up: dose 0.5 mg/kg, route intravenous; conditions: plasma; outline: as §1

Structure (SMILES): COc1ccc2ncc(F)c([C@@H](O)[C@H](O)[C@@H]3CC[C@@H](NCc4ccc5c(n4)NC(=O)CS5)CO3)c2n1
- IC50 [1]: 500 nM
- MIC (Pseudomonas aeruginosa): > 8 µg/mL
- IC50 (Topoisomerase IV): 500 nM
- MIC (Staphylococcus aureus [2]): 0.25 µg/mL
- IC50 [3]: 30 nM
- MIC (Streptococcus pneumoniae [4]): 0.06 µg/mL
- IC50 (DNA gyrase): 30 nM
- MIC (Escherichia coli): 1 µg/mL
- MIC (Staphylococcus aureus [5]): 0.03 µg/mL
- fold change (FC) (Staphylococcus aureus [6]): 10
- inhibition at 0.05 h, 10 µM (hERG (KCNH2)): 54%

Structure (SMILES): COc1cnc2cccc([C@@H](O)[C@H](O)[C@@H]3CC[C@@H](NCc4ccc5c(n4)NC(=O)CS5)CO3)c2n1
- IC50 [1]: 500 nM
- AUC [7]: 313 ng·h/mL
- MIC (Pseudomonas aeruginosa): > 8 µg/mL
- IC50 (Topoisomerase IV): 2000 nM
- microsomal CLint at 1 µM [8]: 39 µL/min/mg
- half-life [9]: 5.9 h
- MIC (Staphylococcus aureus [2]): 0.5 µg/mL
- CL free (Rattus norvegicus [10]): 294 mL/min/kg
- IC50 [3]: 125 nM
- MIC (Streptococcus pneumoniae [4]): 0.06 µg/mL
- IC50 (DNA gyrase): 30 nM
- MIC (Escherichia coli): 2 µg/mL
- bioavailability [11]: 26%
- MIC (Staphylococcus aureus [5]): 0.03 µg/mL
- fraction unbound [12]: 0.18
- microsomal CLint at 1 µM [13]: 92 µL/min/mg
- Vd [14]: 18 L/kg
- AUC [15]: 817 ng·h/mL
- inhibition at 0.05 h, 10 µM (hERG (KCNH2)): 55%
- microsomal CLint at 1 µM [16]: 45 µL/min/mg
- clearance [17]: 53 mL/min/kg

Structure (SMILES): COc1ccc2ncc(F)c([C@@H](O)[C@H](O)[C@@H]3CC[C@@H](NCc4cc5c(cn4)OCCS5)CO3)c2n1
- IC50 [1]: 8000 nM
- MIC (Pseudomonas aeruginosa): > 8 µg/mL
- MIC50 (Enterococcus faecium): 0.25 µg/mL
- MIC90 (Enterococcus faecium): 1 µg/mL
- IC50 (Topoisomerase IV): 8000 nM
- CL free (Rattus norvegicus [18]): 512 mL/min/kg
- MIC50 (Enterococcus faecalis): 0.5 µg/mL
- MIC90 (Enterococcus faecalis): 0.5 µg/mL
- fraction unbound [19]: 0.017
- MIC50 (Haemophilus influenzae): 0.5 µg/mL
- MIC90 (Haemophilus influenzae): 4 µg/mL
- MIC50 (Moraxella catarrhalis): 0.03 µg/mL
- MIC90 (Moraxella catarrhalis): 0.125 µg/mL
- MIC (Staphylococcus aureus [20]): 0.06 µg/mL
- MIC50 (Streptococcus pneumoniae [21]): 0.06 µg/mL
- MIC90 (Streptococcus pneumoniae [21]): 0.125 µg/mL
- log10cfu (Staphylococcus aureus [22]): 1
- MIC50 (Streptococcus pyogenes): 0.03 µg/mL
- MIC90 (Streptococcus pyogenes): 0.06 µg/mL
- microsomal CLint at 1 µM [8]: 291 µL/min/mg
- MIC50 [23]: 0.06 µg/mL
- MIC90 [23]: 0.25 µg/mL
- MIC (Staphylococcus aureus [2]): 2 µg/mL
- IC50 [3]: 125 nM
- MIC (Streptococcus pneumoniae [4]): ≤ 0.015 µg/mL
- half-life [24]: 3 h
- MIC50 (Streptococcus agalactiae): 0.25 µg/mL
- MIC90 (Streptococcus agalactiae): 0.5 µg/mL
- IC50 (DNA gyrase): 30 nM
- MIC (Escherichia coli): 8 µg/mL
- MIC (Staphylococcus aureus [5]): ≤ 0.015 µg/mL
- fold change (FC) (Staphylococcus aureus [6]): 10
- clearance [25]: 8.7 mL/min/kg
- Vd [26]: 1 L/kg
- bioavailability [27]: 41%
- AUC [28]: 776 ng·h/mL
- MIC50 (Staphylococcus aureus [29]): ≤ 0.015 µg/mL
- MIC90 (Staphylococcus aureus [29]): 0.03 µg/mL
- microsomal CLint at 1 µM [13]: 344 µL/min/mg
- MIC50 (Staphylococcus aureus [30]): ≤ 0.015 µg/mL
- MIC90 (Staphylococcus aureus [30]): 0.03 µg/mL
- inhibition at 0.05 h, 10 µM (hERG (KCNH2)): 19%
- AUC [31]: 959 ng·h/mL
- microsomal CLint at 1 µM [16]: 30 µL/min/mg
